This note sets out measurements from ChEMBL document CHEMBL1155292, “Synthesis, analgesic and anti-inflammatory activities evaluation of some bi-, tri- and tetracyclic condensed pyrimidines” (Eur J Med Chem, 2009).

Usually inhibition in vivo stands for the relative decrease from the control value, in per cent.

Data set [1] concerns Rattus norvegicus. Nature of the data set: Antiinflammatory activity in albino rat assessed as inhibition of carrageenan-induced paw edema at 0.029 mmol/kg, po after 2 hrs relative to control. It is filed as functional. The method in brief: (§1)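 Adult albino rats of either sex, 120–150 g, six per group. Compounds at 0.029 mmol/kg suspended in saline with a few drops of Tween 80 and given by oral stomach tube. After 1 h, 0.1 ml of freshly prepared 1% carrageenan in saline injected subplantar into the right hind paw. Paw thickness measured at 1–4 h; % edema inhibition versus control; mean ± SEM; ANOVA.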
On the technique in general: Carrageenan injected into the paw causes an acute inflammation.

Data set [2] concerns Rattus norvegicus. As to the kind of experiment: Antiinflammatory activity in albino rat assessed as inhibition of carrageenan-induced paw edema at 0.029 mmol/kg, po after 3 hrs relative to control. It is filed as functional. The method in brief: as §1
Data set [3] has as its system Rattus norvegicus. As to the kind of experiment: Antiinflammatory activity in albino rat assessed as inhibition of carrageenan-induced paw edema at 0.029 mmol/kg, po after 4 hrs relative to control. The format is functional. The method in brief: as §1
Data set [4] relates to Rattus norvegicus. As to the kind of experiment: Antiinflammatory activity in albino rat assessed as inhibition of carrageenan-induced paw edema at 0.029 mmol/kg, po after 4 hrs relative to indomethacin. The format is functional. The method in brief:
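Rat carrageenan paw edema: oral 0.029 mmol/kg in saline/Tween 80, 1 h before subplantar 0.1 ml 1% carrageenan into the right hind paw; six rats per group. Potency is % inhibition of the test compound divided by % inhibition of indomethacin at 4 h.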

For data set [5], the system named is Mus musculus. As to the kind of experiment: Analgesic activity in albino mouse assessed as decrease in acetic acid-induced writhing at 10.45 mg/kg, po administered 1 hr prior to acetic acid challenge relative to control. The format is functional. The method in brief: (§2)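 Albino mice of either sex, 18–22 g, six per group. Test agents suspended in saline with a few drops of Tween 80 and given by oral stomach tube; controls handled identically without drug. After 1 h, 0.3 ml of 1% acetic acid ip. Writhing contractions counted for 30 min, starting 5 min after injection. % protection versus control mean; mean ± SEM; one-way ANOVA with post hoc test.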

For data set [6], the system named is Rattus norvegicus. Nature of the data set: Antiinflammatory activity in albino rat assessed as inhibition of carrageenan-induced paw edema at 0.029 mmol/kg, po after 1 hr relative to control. The format is functional. A digest of the protocol: as §1
Data set [7] has as its system Mus musculus. As to the kind of experiment: Analgesic activity in albino mouse assessed as decrease in acetic acid-induced writhing at 10.39 mg/kg, po administered 1 hr prior to acetic acid challenge relative to control. It is filed as functional. The method in brief:
as §2

Data set [8] relates to Rattus norvegicus. As to the kind of experiment: Gastrointestinal toxicity in albino rat assessed as ulcerogenic index at 0.029 mmol/kg, po after 5 hrs. The format is organism-based. The note with it: in vivo. The method in brief: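 Adult albino rats of either sex (120–150 g), 6 per group, got the test compounds orally by stomach tube as a suspension in saline with a few drops of tween 80. They were the same rats used in the carrageenan paw-edema test. Stomachs were then opened along the great curvature and examined for lesions or bleeding. Ulceration was recorded as the number of rats with ulcers out of 6.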

The test system of data set [9] is Mus musculus. As to the kind of experiment: Analgesic activity in albino mouse assessed as decrease in acetic acid-induced writhing at 12.4 mg/kg, po administered 1 hr prior to acetic acid challenge relative to control. The format is functional. A digest of the protocol: as §2
(An intraperitoneal irritant provokes the stretching counted in writhing tests.)

Data set [10] deals with Mus musculus. As to the kind of experiment: Analgesic activity in albino mouse assessed as decrease in acetic acid-induced writhing at 12.04 mg/kg, po administered 1 hr prior to acetic acid challenge relative to control. The format is functional. A digest of the protocol:
as §2

In data set [11] the test system is Mus musculus. As to the kind of experiment: Analgesic activity in albino mouse assessed as decrease in acetic acid-induced writhing at 0.4 mg/kg, po administered 1 hr prior to acetic acid challenge. The format is functional. A digest of the protocol: as §2
In data set [12] the test system is Mus musculus. As to the kind of experiment: Analgesic activity in albino mouse assessed as decrease in acetic acid-induced writhing at 10.86 mg/kg, po administered 1 hr prior to acetic acid challenge relative to control. It is filed as functional. A digest of the protocol: as §2
For data set [13], the system named is Mus musculus. Nature of the data set: Analgesic activity in albino mouse assessed as decrease in acetic acid-induced writhing at 0.8 mg/kg, po administered 1 hr prior to acetic acid challenge. It is filed as functional. The method in brief: as §2
For data set [14], the system named is Mus musculus. As to the kind of experiment: Analgesic activity in albino mouse assessed as decrease in acetic acid-induced writhing at 1 mg/kg, po administered 1 hr prior to acetic acid challenge. It is filed as functional. A digest of the protocol: as §2
For data set [15], the system named is Mus musculus. As to the kind of experiment: Analgesic activity in albino mouse assessed as decrease in acetic acid-induced writhing at 2 mg/kg, po administered 1 hr prior to acetic acid challenge. The format is functional. The method in brief: as §2
Data set [16] relates to Mus musculus. Nature of the data set: Analgesic activity in albino mouse assessed as decrease in acetic acid-induced writhing at 4 mg/kg, po administered 1 hr prior to acetic acid challenge. It is filed as functional. The method in brief: as §2
In data set [17] the test system is Mus musculus. Nature of the data set: Analgesic activity in albino mouse assessed as decrease in acetic acid-induced writhing at 8 mg/kg, po administered 1 hr prior to acetic acid challenge. The format is functional. The method in brief:
as §2

For data set [18], the system named is Mus musculus. As to the kind of experiment: Analgesic activity in po dosed albino mouse assessed as decrease in acetic acid-induced writhing administered 1 hr prior to acetic acid challenge. The format is functional, organism-based. A digest of the protocol: as §2
Data set [19] relates to Mus musculus. As to the kind of experiment: Analgesic activity in albino mouse assessed as decrease in acetic acid-induced writhing at 8.45 mg/kg, po administered 1 hr prior to acetic acid challenge relative to control. It is filed as functional. A digest of the protocol: as §2

Regarding `O=C1NC(c2ccccc2)NC2=C1C1CCCN1C(=O)N2c1ccccc1` (stereo unspecified), the inhibition in vivo at 29 µmol/kg is 12.4% in the data set on Rattus norvegicus [1], 11.5% in the data set with Rattus norvegicus [2], 10.6% in the data set with Rattus norvegicus [3] and 4.47% with Rattus norvegicus [6]. Moreover, in the data set with Rattus norvegicus [4], the relative potency at 29 µmol/kg amounted to 0.38. The inhibition in vivo at 10.45 mg/kg in the data set with Mus musculus [5] came out at 77.7%.

Turning to `CCN1C(=S)N2CCCC2C2=C1NC(c1ccc(OC)cc1)NC2=O` (stereo unspecified), the inhibition in vivo at 29 µmol/kg in the data set on Rattus norvegicus [1] came out at 9.12%; in the data set with Rattus norvegicus [2], 10.8%; with Rattus norvegicus [3], 14.9%; with Rattus norvegicus [6] it was 10.1%. For the same compound, the relative potency at 29 µmol/kg in the data set on Rattus norvegicus [4] is 0.54. In addition, the inhibition in vivo at 10.39 mg/kg in the data set with Mus musculus [7] was 85%.

In the case of `O=C1N(c2ccccc2)c2nc(-c3ccccc3)nc(N3CCOCC3)c2C2CCCN12` (stereo unspecified), the inhibition in vivo at 29 µmol/kg in the data set with Rattus norvegicus [1] was 19%; in the data set on Rattus norvegicus [2], 18.7%; in the data set with Rattus norvegicus [3] it was 11.2%; with Rattus norvegicus [6], 11.2%. Further, in the data set with Rattus norvegicus [4], the relative potency at 29 µmol/kg was 0.4. Also, the UI entry in the data set with Rattus norvegicus [8] is on record as “Non-toxic”. In the data set on Mus musculus [9], the inhibition in vivo at 12.4 mg/kg stood at 67%.

Regarding `O=C1N(c2ccccc2)c2nc(-c3ccccc3)nc(N3CCCC3)c2C2CCCN12` (stereo unspecified), the inhibition in vivo at 29 µmol/kg is 26.5% in the data set with Rattus norvegicus [1], 25.2% in the data set on Rattus norvegicus [2], 15.5% in the data set on Rattus norvegicus [3] and 7.82% with Rattus norvegicus [6]. Moreover, the relative potency at 29 µmol/kg in the data set with Rattus norvegicus [4] stood at 0.56. In addition, the UI entry in the data set with Rattus norvegicus [8] is listed as “Non-toxic”. The inhibition in vivo at 12.04 mg/kg in the data set with Mus musculus [10] amounted to 95%.

`CCN1C(=S)N2CCCC2C2=C1NC(c1ccc(OC)c(O)c1)NC2=O` (stereo unspecified): the inhibition in vivo at 29 µmol/kg in the data set on Rattus norvegicus [1] was 9.12%; with Rattus norvegicus [2], 2.89%; in the data set with Rattus norvegicus [3] it was 3.09%; in the data set with Rattus norvegicus [6], 22.4%. For the same compound, the relative potency at 29 µmol/kg in the data set with Rattus norvegicus [4] was found to be 0.11. For the same compound, the inhibition in vivo at 0.4 mg/kg in the data set on Mus musculus [11] worked out at 53.6%. Also, in the data set with Mus musculus [12], the inhibition in vivo at 10.86 mg/kg turned out to be 98.7%. Further, in the data set with Mus musculus [13], the inhibition in vivo at 0.8 mg/kg amounted to 76%. In addition, in the data set on Mus musculus [14], the inhibition in vivo at 1 mg/kg was 86.9%. The inhibition in vivo at 2 mg/kg in the data set on Mus musculus [15] was 92%. The inhibition in vivo at 4 mg/kg in the data set on Mus musculus [16] was determined as 95.3%. Moreover, in the data set on Mus musculus [17], the inhibition in vivo at 8 mg/kg was determined as 97%. Besides, in the data set with Mus musculus [18], the IC50 stood at 0.359 mg/kg.

Take `CCCn1cnc2c(c1=N)C1CCCN1C(=S)N2CC` (stereo unspecified): the inhibition in vivo at 29 µmol/kg with Rattus norvegicus [1] worked out at 15.7%; in the data set with Rattus norvegicus [2], 9.37%; in the data set with Rattus norvegicus [3], 6.82%; with Rattus norvegicus [6], 13.5%. The relative potency at 29 µmol/kg with Rattus norvegicus [4] was 0.24. Also, in the data set with Rattus norvegicus [8], the UI result was “Non-toxic”. Also, the inhibition in vivo at 8.45 mg/kg with Mus musculus [19] was 77.2%.
